High-throughput results (PubChem BioAssay)
UPR CHOP act: activators of apoptotic CHOP UPR arm, primary screen, cell-based, CHO-CHOP luciferase reporter, luminescence, uHTS; UPR activation; percent of tunicamycin response over DMSO baseline; activation, % at 10 µM; actives 0.34% (n = 330,000); AID 449763, 2010;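 active means at 10 µM dose, activation of 40% or more, normalized to positive control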;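 further: 100% = tunicamycin at 10 µg/mL and 0% = DMSO alone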
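Test system: CHO CHOP reporter cells. Input: 500 CHO-CHOP cells per well. Medium: F12 with 10% FBS. Technique: luciferase luminescence. Measure: percent activation relative to tunicamycin control. Dosing: 10 µM compound, 0.5% DMSO. Timing: 16-18 h cell attachment, then 6 h compound exposure, 37 °C.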
XBP1 UPR activ: activators of adaptive XBP1 UPR arm, primary screen, cell-based, CHO-XBP1 luciferase reporter, luminescence, uHTS. IRE1-XBP1 UPR activation; percent of tunicamycin response, DMSO as zero. activation, % at 20 µM. actives 0.33% (n = 330,000). AID 463104, 2010;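 active means versus positive control, 20 µM dose yields 30% or more activation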;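 further: 100% = tunicamycin at 10 µg/mL and 0% = DMSO only wells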
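assay system = CHO-XBP1 luciferase reporter cells | amount = 1000 cells/well | buffer or medium = F12 plus 10% FBS | compound dosing = single point, 20 µM final compound, 1% DMSO | incubation = 16-18 h cell attachment at 37 °C, then 6 h compound exposure | detection = Steady-Glo luminescence read | controls = tunicamycin 10 µg/mL and vehicle-only wells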
ABHD5 PLIN5 PPI: ABHD5-PLIN5 interaction inhibitors, primary screen, cell lysate, split luciferase complementation, luminescence; Perilipin-5 (Homo sapiens) + 1-acylglycerol-3-phosphate O-acyltransferase ABHD5 (Homo …; Split G. princeps luciferase complementation, 4 h; inhibition, % at 4 µM; actives 0.78% (n = 360,000); AID 602281, 2012;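 active means inhibition above the mean inhibition across every tested compound plus 3 SD, cut at about 22% in these data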;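 further: 0% = DMSO only wells and the 100% control is not disclosed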
Exocytosis inh: LAMP-1 surface exposure blockers, TALL-104 cells – cell-based, flow cytometry, MLPCN library, primary screen | actives 0.66% (n = 360,000) | inhibition, % at 10 µM | TALL-104 LAMP-1 surface exposure; cells stimulated with thapsigargin and PMA;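 active means inhibition above about 55%, limit read from the data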
Mdm2-MdmX inh: inhibitors of human Mdm2-MdmX association, primary screen, cell-based, luminescence, split luciferase, SaOS-2, uHTS; Protein Mdm4 (Homo sapiens) + E3 ubiquitin-protein ligase Mdm2 (Homo sapiens), …; SaOS-2 split-luciferase Mdm2/MdmX complementation; actives 3% (n = 330,000); AID 485346, 2010; inhibition, % at 8 µM;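 active means inhibition of at least 50% at 8 µM in the primary screen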
Mdm2 MdmX conf: Mdm2-MdmX complex disruptors, retested hits, confirmation, luminescence, single concentration; AID 489028, 2010; Mdm2-MdmX binding, luminescent assay; inhibition, % at 8 µM; shares compounds with Mdm2-MdmX inh; actives 55% (n = 10,000); in the data active means inhibition above about 40%
FLuc counter: full-length luciferase signal inhibition, confirmation, counter-screen for Mdm2/MdmX interaction inhibitor project, cell-based, single concentration, SaOS-2; shares compounds with Mdm2-MdmX inh; SaOS-2 full-length luciferase counterscreen, luminescence; inhibition, % at 8 µM; actives 77% (n = 6,200);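 active means mean inhibition at 8 µM reaching about 37%, which flags the compound as non-specific, limit read from the data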;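 further: p53-null SaOS-2 cells with luciferase driven by a doxycycline-inducible promoter; compound on cells about two nights before reading with doxycycline added after day one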
* = called active by the depositor. A selection: hits, their analogues and other compounds. The true share with any hit is near 4%.

Screening COC(=O)C1=C(c2ccc(C(C)=O)cc2)C[C@@H]2CC[C@H]1N2C(=O)NCc1ccc2c(c1)OCO2 returned UPR CHOP act 0.4, XBP1 UPR activ -1.9, ABHD5 PLIN5 PPI -9.4, Exocytosis inh 2.2 and Mdm2-MdmX inh 22.8.
`COC(=O)C(Cc1ccc(N(CCCl)CCCl)cc1)N=Cc1ccccc1O` (stereo not given) gave UPR CHOP act -3.5, XBP1 UPR activ -8.6, ABHD5 PLIN5 PPI 2.6, Exocytosis inh 31.6, Mdm2-MdmX inh 92.7*, Mdm2 MdmX conf 83.1* and FLuc counter 59.2*.
`Cc1cc(O)c2c(c1)C(=O)C13C(=C2O)C(=O)[C@H]2[C@@H](O)[C@@H]1[C@H]1[C@H](O)[C@@H]3C(=O)C3=C(O)c4c(O)cc(C)cc4C(=O)C312` (stereo not given in full) gave UPR CHOP act 3.9, XBP1 UPR activ -3.4, ABHD5 PLIN5 PPI -4.8, Exocytosis inh 3.1, Mdm2-MdmX inh 86.4*, Mdm2 MdmX conf 61.3* and FLuc counter 29.6.
Cc1nn(C)cc1/C=C1/CC2C3CC=C4CC(O)CCC4(C)C3CCC2(C)C1=O (stereo not given) was read as UPR CHOP act -2.7, XBP1 UPR activ -1.5, ABHD5 PLIN5 PPI -1.9, Exocytosis inh -1.1 and Mdm2-MdmX inh 34.7.
O=C1NC(=O)N(CCC2=CCCCC2)C(=O)/C1=C\c1cccs1 was read as UPR CHOP act 2.0, XBP1 UPR activ 7.9, ABHD5 PLIN5 PPI -30.9, Exocytosis inh 5.3 and Mdm2-MdmX inh 8.2.
COc1cc(/C=C(/C)[N+](=O)[O-])ccc1OCc1ccccc1Cl was read as UPR CHOP act -11.2, XBP1 UPR activ -6.7, ABHD5 PLIN5 PPI 89.7*, Exocytosis inh 84.7*, Mdm2-MdmX inh 94.5*, Mdm2 MdmX conf 100.2* and FLuc counter 51.4*.
Screening COC(=O)C1=C(c2cc3ccccc3s2)C[C@@H]2CC[C@H]1N2C(=O)N1CCOCC1 returned UPR CHOP act -0.7, XBP1 UPR activ -4.6, ABHD5 PLIN5 PPI 5.4, Exocytosis inh 2.8, Mdm2-MdmX inh 54.8*, Mdm2 MdmX conf 55.0* and FLuc counter 55.5*.
`CCOC(=O)C(O)(c1ccc(NC(=O)Oc2ccccc2)cc1)C(F)(F)F` (stereo not given) gave UPR CHOP act -0.9, XBP1 UPR activ -0.6, ABHD5 PLIN5 PPI -16.0, Exocytosis inh 6.2 and Mdm2-MdmX inh 9.4.
For O=c1c2ccccc2nc(/C=C/c2ccc(O)cc2)n1-c1ccc(O)cc1 the results were UPR CHOP act 7.0, XBP1 UPR activ 4.0, ABHD5 PLIN5 PPI 13.8, Exocytosis inh -11.6 and Mdm2-MdmX inh 26.8.
O=C1CN=C(c2ccccc2)c2oc3ccc(Br)cc3c2N1 was read as UPR CHOP act 0.2, XBP1 UPR activ 0.3, ABHD5 PLIN5 PPI -5.9, Exocytosis inh 1.8 and Mdm2-MdmX inh 4.1.
For Cc1ccc(-c2nc3ccccc3c(=O)n2-c2cccc(O)c2)cc1 the results were UPR CHOP act 0.6, XBP1 UPR activ -3.2, ABHD5 PLIN5 PPI -3.6, Exocytosis inh -5.9 and Mdm2-MdmX inh 9.5.
For O=[N+]([O-])c1cc(F)c(N2CCCCCC2)cc1N1CCNCC1 the results were UPR CHOP act -0.7, XBP1 UPR activ 6.6, ABHD5 PLIN5 PPI 15.0, Exocytosis inh 8.2, Mdm2-MdmX inh 52.3* and Mdm2 MdmX conf 26.6.
For Nc1cc(N2CCNCC2)ccc1[N+](=O)[O-] the results were UPR CHOP act 2.0, XBP1 UPR activ 0.8, ABHD5 PLIN5 PPI 3.7, Exocytosis inh -2.7 and Mdm2-MdmX inh 4.8.
`O=C(CCCN1CCC2(CC1)C(=O)NCN2c1ccccc1)c1ccc(F)cc1` gave UPR CHOP act 0.1, XBP1 UPR activ 15.2, ABHD5 PLIN5 PPI -1.7, Exocytosis inh -0.2, Mdm2-MdmX inh 62.6* and Mdm2 MdmX conf 15.9.
`COc1cc(/C=C/C(=O)c2c(O)n(CCc3ccccc3)c(=O)[nH]c2=O)ccc1O` gave UPR CHOP act 0.4, XBP1 UPR activ 0.1, ABHD5 PLIN5 PPI 1.2, Exocytosis inh 3.2, Mdm2-MdmX inh 53.4*, Mdm2 MdmX conf 46.0* and FLuc counter 47.7*.
`C[C@@H]1O[C@@H](O[C@@H]2C=C3CCC4C(CC[C@]5(C)[C@@H](c6ccc(=O)oc6)CC[C@]45O)[C@@]3(C)CC2)[C@H](O)[C@H](O)[C@H]1O` (stereo not given in full) gave UPR CHOP act -2.4, XBP1 UPR activ -7.1, ABHD5 PLIN5 PPI 2.7, Exocytosis inh -0.7, Mdm2-MdmX inh 83.1*, Mdm2 MdmX conf 81.3* and FLuc counter 49.1*.
For COc1cccc(OC)c1C1=NCC(=O)Nc2c1oc1ccc(Br)cc21 the results were UPR CHOP act 0.2, XBP1 UPR activ 18.3, ABHD5 PLIN5 PPI -1.3, Exocytosis inh 3.4, Mdm2-MdmX inh 70.3*, Mdm2 MdmX conf 67.8* and FLuc counter 77.8*.
c1ccc2c(N3CCNCC3)nsc2c1 was read as UPR CHOP act 0.3, XBP1 UPR activ -1.9, ABHD5 PLIN5 PPI -12.6, Exocytosis inh 3.6, Mdm2-MdmX inh 52.6*, Mdm2 MdmX conf 64.5* and FLuc counter 29.6.
Cc1nccc2c1[nH]c1ccc(Br)cc12 was read as UPR CHOP act 0.1, XBP1 UPR activ -1.6, ABHD5 PLIN5 PPI 20.0, Exocytosis inh 18.1 and Mdm2-MdmX inh 36.7.
For O=c1[nH]c(=S)n(Cc2ccc(F)cc2)c(O)c1C=NCC1CCCO1 (stereo not given) the results were UPR CHOP act -0.7, XBP1 UPR activ -1.4, ABHD5 PLIN5 PPI -0.1, Exocytosis inh 0.8 and Mdm2-MdmX inh 18.1.
Screening Cc1nc2c(c(=O)[nH]1)C(c1ccccc1Cl)c1c(c3ccccc3oc1=O)O2 (stereo not given) returned UPR CHOP act -1.6, XBP1 UPR activ 1.4 and Mdm2-MdmX inh 3.9.
